Screening results (PubChem)
CR mimetic SO: caloric restriction mimetics inhibiting age-related superoxide in yeast; superoxide response (% of plate mean), % at 10 µM; S. cerevisiae aged cells, superoxide DHE fluorescence; hits give low values; 0.18% of 330,000 active;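 active = superoxide response under a set limit, about three screen SD below normal, cut at about 65% in these data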;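 also: yeast aged for seven days with compound at 30 °C before DHE staining; 100% = average MFI of all compound-treated wells on the plate with controls excluded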
SUMO Mot1 rescue: SUMOylation pathway inhibition by Mot1-301 growth rescue | growth rescue, % at 18.8 µM | S. cerevisiae Mot1-301 growth rescue, ATP luminescence, 38.5C; percent above DMSO median, 100 means doubled | 1% of 320,000 active;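 active = every valid replicate shows activation above 250% relative to neutral control wells; inactive = the rest, any valid replicate at or below 250%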;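 also: OY570 slx delta 5 strain wells were the positive control but not used for scaling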
Cneo AK release: Cryptococcus neoformans lysis via adenylate kinase release. C. neoformans lysis, adenylate kinase release luminescence, 4 h; normalised: neutral wells 0, clomiphene wells 100. AID 651654. lysis activity, % at 15 µM. 0.2% of 360,000 active;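 active = mean lysis activity across replicates of at least 80%, whatever share of replicates individually reach that level; inactive = mean lysis activity below 80%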
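Material – Cryptococcus neoformans yeast cells · Quantity – 5 × 10^6 yeast cells/mL · Buffer or medium – YPD medium · Compound – single dose · Timing – 4 h static compound exposure, 37 °C, read 1 h post-reagent · Signal – adenylate kinase release luminescence · Read-out basis – lysis from increased AK signal · Benchmarks – Clomiphene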
Ecoli rRNA inh: selective bacterial rRNA inhibition in E. coli | E. coli WT GFP vs humanized-ribosome RFP mutants, fluorescence, 24 h; hits give low values; DMSO median 0, no signal -100 | GFP signal change (wild-type ribosome), % (no concentration beside the values) | 1.6% of 350,000 active | AID 720706;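 active = significant combined selectivity score with lowered wild-type GFP, culture density cut under 30%, mutant RFP and density less affected; inactive = any of these conditions unmet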
PglD inh: inhibitors of Campylobacter jejuni PglD acetyltransferase. AID 602405. inhibition, % at 12.5 µM. purified PglD enzyme, DTNB colorimetric CoA detection. 0.098% of 360,000 active; in the data active = inhibition above about 16%, passing the limit was not always enough
CR mimetic CP: yeast aging superoxide inhibition, cherry pick confirmation. superoxide response (% of plate), % at 10 µM. S. cerevisiae aging, superoxide DHE fluorescence; hits give low values. AID 434994. shares compounds with CR mimetic SO. 1% of 850 active;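 active = superoxide signal below 65% of the plate average of sample wells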;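 also: cells aged with compound for 7 days at 30 degrees C before staining; 100% equals mean DHE fluorescence of all compound wells on the plate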
DHE counter: compound alters DHE oxidation or fluorescence in yeast. AID 435000. fluorescence response, % at 10 µM. shares compounds with CR mimetic SO. 850 tested, under 10 active. S. cerevisiae BY4741, flow cytometry; hits give low values;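 active = fluorescence response below 15%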;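 also: percent of the mean fluorescence averaged over all compound wells on the plate; lower means stronger quenching of DHE signal or ROS scavenging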
Starred values were filed as active, the others as inactive; / = not tested or not shown. Shown are actives, neighbours in structure and some others; about 2.2% of the full set was active somewhere.

SMILES	CR mimetic SO	SUMO Mot1 rescue	Cneo AK release	Ecoli rRNA inh	PglD inh	others
O=C(C1CC1)N1CC[C@@H]2[C@@H](CO)Nc3ccc(Br)cc3[C@@H]21	/	/	-0.9	-0.6	-1.3
Cc1cccc(S(=O)(=O)N(C)C[C@H]2OCc3ccccc3-c3ccccc3C(=O)N([C@@H](C)CO)C[C@H]2C)c1	/	/	/	-0.2	/
O=C(CC1CC1)N1CC2(C1)[C@@H](c1ccccc1)[C@@H](CO)N2C(=O)C1CCOCC1	/	/	/	3.8	/
Cc1ccc(Cl)cc1NS(=O)(=O)c1cn(C)nc1C	60.6*	-4.1	-0.5	14.3	0.9	CR mimetic CP=101.6;DHE counter=96.6
Cc1ccc(C(=O)N2CCN(c3cccc(Cl)c3)CC2)cc1C	102.7	81.0	-0.2	-43.0	0.0	CR mimetic CP=109.1;DHE counter=100.4
CCOc1ccc2nc(NCCCNS(=O)(=O)c3ccccc3)c(C#N)cc2c1	64.7*	-4.5	-1.4	/	-6.5	CR mimetic CP=99.8;DHE counter=92.3
CCNC(=O)[C@H]1[C@H](CO)[C@H]2Cn3c(ccc(-c4ccncc4)c3=O)[C@H]2N1Cc1cc(F)ccc1F	/	/	/	-0.4	/
COc1ccc(S(=O)(=O)Nc2ccc(F)c(F)c2)cc1Cl	123.2	103.5	4.8	/	3.5	CR mimetic CP=98.7;DHE counter=108.9
Cc1noc(NS(=O)(=O)c2ccc(N/C=C/C(=O)c3ccc4c(c3)OCO4)cc2)c1C	64.8*	177.7	-4.0	/	-3.8	CR mimetic CP=103.4;DHE counter=123.2
NS(=O)(=O)c1ccc(NS(=O)(=O)c2ccc(Br)cc2)cc1	90.9	-1.4	-0.5	2.9	-2.7	CR mimetic CP=102.3;DHE counter=90.1
Cc1nc(-c2ccc(S(=O)(=O)Nc3cc(S(=O)(=O)N(C)C)ccc3C)s2)cs1	63.8*	-3.4	/	-9.6	/	CR mimetic CP=114.1;DHE counter=116.8
CN(C)c1ccc(NC(=O)c2cccc(C(=O)Nc3ccc(N(C)C)cc3)n2)cc1	64.5*	16.1	/	/	/	CR mimetic CP=113.3;DHE counter=99.6
CCOC(=O)CSc1nnc(-c2ccccc2)o1	98.6	10.2	/	/	/	CR mimetic CP=114.2;DHE counter=125.3
CN(C)CC(=O)N[C@@H]1CC[C@H](CCn2cc(C3CC3)nn2)O[C@@H]1CO	/	/	0.5	0.8	0.7
O=C(CCNC(=O)c1ccc(Br)cc1)OCc1ccccc1Cl	63.1*	-7.0	-1.6	-45.8	6.2	CR mimetic CP=114.7;DHE counter=114.9
C[C@@H]1CN([C@H](C)CO)C(=O)c2cc(NC(=O)CCC(F)(F)F)ccc2O[C@@H]1CN(C)S(=O)(=O)c1cn(C)cn1	/	/	-1.2	0.2	3.2
Cc1ccc(C(=O)N2CCN(c3ccccc3)CC2)cc1C	91.2	4.2	-8.2	-10.2	-0.8	CR mimetic CP=90.0;DHE counter=89.1
CNC(=O)C[C@H]1CC[C@H]2[C@@H](COc3ccc(NC(=O)c4ccc5c(c4)OCO5)cc3C(=O)N2C)O1	/	/	-1.9	1.5	1.4
O=C(c1ccccc1)N1CCN(c2ccc(Cl)cc2)CC1	84.8	9.5	3.2	-2.9	-1.0	CR mimetic CP=90.3;DHE counter=89.8
CCn1c(SCC(=O)N2CCN(S(=O)(=O)c3ccccc3)CC2)nnc1-c1cccs1	63.2*	-11.6	-2.1	/	2.1	CR mimetic CP=100.8;DHE counter=92.1
CNC[C@H]1OCCCC[C@H](C)Oc2ccc(NC(=O)Nc3c(C)noc3C)cc2C(=O)N([C@@H](C)CO)C[C@@H]1C	/	/	/	8.4	/
C[C@@H]1CN([C@H](C)CO)C(=O)c2cccc(NC(=O)Nc3ccc(F)cc3)c2O[C@@H]1CN(C)C(=O)Nc1ccc(F)cc1	/	/	-2.5	-5.9	17.4
COc1cccc(NC(=O)c2nc(SC)ncc2Cl)c1	105.5	-15.4	0.7	5.2	6.2	CR mimetic CP=115.6;DHE counter=122.9
CCn1c(C)nnc1SCC(=O)Nc1ccc(C(C)=O)cc1	58.9*	-15.8	-0.4	21.7	0.5	CR mimetic CP=91.3;DHE counter=98.3
CCC(=Nc1ccccc1O)C1=C(O)CC(c2ccccc2)CC1=O (stereo not given)	61.6*	53.2	1.9	-8.9	5.9	CR mimetic CP=69.8;DHE counter=97.9
SMILES	CR mimetic SO	SUMO Mot1 rescue	Cneo AK release	Ecoli rRNA inh	PglD inh	others
CC(C)CC(NC(=O)C1CCC(C)CC1)C(=O)Nc1cccnc1 (stereo not given)	109.9	7.6	-0.5	/	-2.8
CCCCCN(C(=O)CCC(=O)OCc1ccccc1Cl)c1c(N)n(CCCC)c(=O)[nH]c1=O	59.9*	13.3	1.5	7.6	-0.9	CR mimetic CP=104.9;DHE counter=97.4
c1ccc2[nH]c3cc4ncnc4cc3nc2c1	40.2*	11.7	/	-4.4	/	CR mimetic CP=46.7*;DHE counter=88.9
CC(C)(C)c1ccc(/C=N/OCC(=O)NCc2ccc(F)cc2)cc1	62.5*	-9.3	/	-10.6	/	CR mimetic CP=101.3;DHE counter=91.0
COc1ccccc1CNC(=O)CN(C)Cc1ccc(SC)cc1	108.7	58.2	-0.7	-4.3	-1.2
O=C1CN(S(=O)(=O)c2ccccc2)c2ccccc2N1	95.5	52.0	2.5	-18.1	2.9
O=C(O)c1cnc2ccccc2n1	64.3*	-8.2	-0.3	/	4.6	CR mimetic CP=70.6;DHE counter=94.4
O=C(N/N=C/c1c[nH]c2ccccc12)C1CC1(c1ccccc1)c1ccccc1 (stereo not given)	113.7	18.6	1.8	/	6.3
Cc1ccc(S(=O)(=O)N(C)C[C@H]2Oc3c(NS(=O)(=O)c4ccccc4)cccc3C(=O)N([C@H](C)CO)C[C@@H]2C)cc1	/	/	-4.4	1.6	-3.0
C[C@]12CCC3C(CC[C@H]4CCCC[C@]34C)C1CC[C@@]2(O)CNCCO (stereo not given in full)	110.6	32.9	-0.5	-65.5	-3.5	CR mimetic CP=90.7;DHE counter=95.0
Cc1ccc(-c2nnc(Nc3ccc(O)cc3)c3ccccc23)cc1S(=O)(=O)NCCO	106.4	-5.5	-1.5	-19.4	-1.6	CR mimetic CP=124.4;DHE counter=115.9
O=c1c2sc(-c3ccccc3)cc2nc2n1CCC2	47.6*	-6.6	-6.6	/	4.4	CR mimetic CP=82.9;DHE counter=106.5
Cc1ccc(CN(CC(=O)NCCc2ccccc2)C(=O)CCCC(=O)Nc2cc(C)on2)cc1	63.6*	-22.2	5.8	/	0.6	CR mimetic CP=108.1;DHE counter=91.2
O=C(c1cccc(F)c1)N1C[C@@H]2[C@H](c3ccccc31)[C@H](CO)N2Cc1cocn1	/	/	82.3*	0.5	1.7
COC(=O)CSc1nnc(-c2ccc(OC)c(OC)c2)o1	95.5	-10.1	/	18.1	/	CR mimetic CP=112.7;DHE counter=102.1
CCNC(=O)[C@@H]1[C@@H](CO)[C@@H]2Cn3c(ccc(-c4ccccc4)c3=O)[C@@H]2N1C(=O)C1CC1	/	/	1.7	4.4	-3.4
COCC(=O)Nc1ccc2c(c1)[C@H]1C[C@@H](CC(=O)NCc3ccccc3)O[C@@H](CO)[C@H]1O2	/	/	2.1	2.0	0.9
COc1ccccc1NC(=O)CN1CCC(c2nc3ccc(C)cc3[nH]2)CC1	95.6	6.8	-1.9	-26.1*	4.0
CCN(C(=O)CSc1ncccc1C(=O)OC(C)C)c1cccc(C)c1	62.9*	0.1	-0.8	/	2.0	CR mimetic CP=112.2;DHE counter=101.2
COc1cc(C)c(S(=O)(=O)N2CCCC2)cc1C	58.9*	87.8	-1.6	/	4.7	CR mimetic CP=80.2;DHE counter=91.8
